Test results published in ChEMBL document CHEMBL2380254, “Optimization of tocotrienols as antiproliferative and antimigratory leads” (Eur J Med Chem, 2013).

Tests used:
MCF7 [1] = test: Growth inhibition of human MCF7 cells assessed as cell growth at 10 uM after 48 hrs by sulforhodamine B assay; type: functional; conditions: MCF7, 48 h, read-out: Activity
How it was run: (§1)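 Single-dose NCI-60 screen: adherent cells in RPMI 1640 with 5% FBS were exposed to 10 µM for 48 h at 37 °C after a 24 h preincubation. They were fixed in situ with cold TCA (10% final), stained with 0.4% SRB in 1% acetic acid, solubilized in 10 mM Tris base, and read at 515 nm. Percent growth was taken relative to time-zero and control plates.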

SN12C = test: Growth inhibition of human SN12C cells after 48 hrs by sulforhodamine B assay; type: functional
How it was run: (§2)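 NCI-60 five-dose screen. Cells were grown in RPMI 1640 with 5% FBS and 2 mM L-glutamine, plated at 5000–40,000 cells/well and incubated 24 h before dosing, with T0 plates TCA-fixed. DMSO stocks were diluted to doses of […] and exposed 48 h at 37 °C, 5% CO2. Cells were fixed with cold TCA (final 10%, 60 min, 4 °C), stained with 0.4% SRB in 1% acetic acid for 10 min, solubilized in 10 mM trizma base and read at 515 nm. GI50 is where 100×(T−T0)/(C−T0)=50.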

PC-3 = test: Growth inhibition of human PC3 cells after 48 hrs by sulforhodamine B assay; type: functional; conditions: PC-3, 48 h
How it was run: (§3)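 NCI-60 panel cells grown in RPMI 1640 with 5% FBS and 2 mM L-glutamine, seeded at 5000–40,000 cells/well and preincubated 24 h. Five 10-fold dilutions (0.001–100 µM) from DMSO stocks were added for 48 h at 37 °C. Adherent cells were fixed with cold TCA (10% final) for 60 min at 4 °C, stained with 0.4% SRB, and read at 515 nm. GI50 was set where 100×(T−T0)/(C−T0)=50.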

[2] = Growth inhibition of human NCI-ADR-RES cells after 48 hrs by sulforhodamine B assay; type: functional; how it was run: as §3
LOX IMVI = test: Growth inhibition of human LOXIMVI cells after 48 hrs by sulforhodamine B assay; type: functional
How it was run: (§4)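 NCI-60 screen: cells in RPMI 1640 with 5% FBS and 2 mM glutamine, 5000–40,000 cells/well, preincubated 24 h. Five concentrations (10-fold dilutions; 100 to 0.001 µM) applied for 48 h at 37 °C. TCA fixation, SRB stain, absorbance at 515 nm. Time-zero plates included; GI50 where 100×(T−T0)/(C−T0)=50.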

HCT-116 [3] = test: Growth inhibition of human HCT116 cells after 48 hrs by sulforhodamine B assay; type: functional; conditions: HCT-116, 48 h; how it was run: as §4
TK-10 = test: Growth inhibition of human TK10 cells after 48 hrs by sulforhodamine B assay; type: functional; conditions: TK-10, 48 h; how it was run: as §2
M14 = test: Growth inhibition of human M14 cells after 48 hrs by sulforhodamine B assay; type: functional; conditions: M14, 48 h; how it was run: as §4
U-251 = test: Growth inhibition of human U251 cells assessed as cell growth at 10 uM after 48 hrs by sulforhodamine B assay; type: functional; conditions: U-251, 48 h, read-out: Activity
How it was run: (§5)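 Single-dose NCI-60 test at 10 µM. Cells were grown in RPMI 1640 with 5% FBS and 2 mM L-glutamine, preincubated 24 h, with T0 plates TCA-fixed. Exposure was 48 h at 37 °C, 5% CO2. Cells were fixed with cold TCA (final 10%, 4 °C, 60 min), stained with SRB and read at 515 nm. Percent growth was taken relative to T0 and untreated control; negative values denote cell kill.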

OVCAR-3 = test: Growth inhibition of human OVCAR3 cells assessed as cell growth at 10 uM after 48 hrs by sulforhodamine B assay; type: functional; conditions: OVCAR-3, 48 h, read-out: Activity; how it was run: as §1
UACC-62 [4] = test: Growth inhibition of human UACC62 cells after 48 hrs by sulforhodamine B assay; type: functional; conditions: UACC-62, 48 h; how it was run: as §2
HCT-15 = test: Growth inhibition of human HCT15 cells assessed as cell growth at 10 uM after 48 hrs by sulforhodamine B assay; type: functional; conditions: HCT-15, 48 h, read-out: Activity
How it was run: (§6)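 NCI-60 single-dose screen at 10 µM: cells in RPMI 1640 with 5% FBS, preincubated 24 h, then exposed 48 h at 37 °C. TCA fixation (16% final for suspension cells), SRB staining, absorbance 515 nm. Percent growth relative to time-zero and untreated control plates; negative values indicate cell kill.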

UACC-62 [5] = test: Growth inhibition of human UACC62 cells assessed as cell growth at 10 uM after 48 hrs by sulforhodamine B assay; type: functional; conditions: UACC-62, 48 h, read-out: Activity; how it was run: as §5
HCT-116 [6] = test: Growth inhibition of human HCT116 cells assessed as cell growth at 10 uM after 48 hrs by sulforhodamine B assay; type: functional; conditions: HCT-116, 48 h, read-out: Activity; how it was run: as §6
SF-295 = test: Growth inhibition of human SF295 cells assessed as cell growth at 10 uM after 48 hrs by sulforhodamine B assay; type: functional; conditions: SF-295, 48 h, read-out: Activity; how it was run: as §1
[7] = Growth inhibition of human Hs 578T cells assessed as cell growth at 10 uM after 48 hrs by sulforhodamine B assay; type: functional; conditions: read-out: Activity; how it was run: as §6
[8] = Growth inhibition of human NCI-ADR-RES cells assessed as cell growth at 10 uM after 48 hrs by sulforhodamine B assay; type: functional; conditions: read-out: Activity; how it was run: as §1
NCI-H23 = test: Growth inhibition of human NCI-H23 cells after 48 hrs by sulforhodamine B assay; type: functional; conditions: NCI-H23, 48 h; how it was run: as §3
T47D = test: Growth inhibition of human T47D cells after 48 hrs by sulforhodamine B assay; type: functional; how it was run: as §2
[9] = Growth inhibition of human Hs 578T cells after 48 hrs by sulforhodamine B assay; type: functional; how it was run: as §4
786-0 = test: Growth inhibition of human 786-0 cells assessed as cell growth at 10 uM after 48 hrs by sulforhodamine B assay; type: functional; conditions: 786-0, 48 h, read-out: Activity; how it was run: as §6
MOLT-4 = test: Growth inhibition of human MOLT4 cells after 48 hrs by sulforhodamine B assay; type: functional; conditions: MOLT-4, 48 h
How it was run: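 NCI-60 suspension lines in RPMI 1640 with 5% FBS and 2 mM L-glutamine, preincubated 24 h. A five-concentration 10-fold series (0.001–100 µM) was given for 48 h at 37 °C. Settled cells were fixed with 80% TCA (16% final), stained with SRB, and read at 515 nm. GI50 was taken where 100×(T−T0)/(C−T0)=50, with T0 plates fixed at drug addition.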

HOP-62 = test: Growth inhibition of human HOP62 cells after 48 hrs by sulforhodamine B assay; type: functional; conditions: HOP-62, 48 h; how it was run: as §4
RXF 393 = test: Growth inhibition of human RXF393 cells after 48 hrs by sulforhodamine B assay; type: functional; conditions: RXF 393, 48 h; how it was run: as §3
MCF7 [10] = test: Antiproliferative activity against human MCF7 cells by MTT assay; type: functional, cell-based
How it was run: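 Cells plated at 8 × 10^3/well (MDA-MB-231) or 10^4/well (MCF7) in 96-well plates. Compounds fed in media with 5% FBS (MDA-MB-231) or 1% FBS (MCF7). MTT read-out of viable cells.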

| SMILES | growth at 10 µM (MCF7 [1]) | GI50 (SN12C) | GI50 (PC-3) | GI50 [2] | GI50 (LOX IMVI) | GI50 (HCT-116 [3]) | GI50 (TK-10) | GI50 (M14) | growth at 10 µM (U-251) | growth at 10 µM (OVCAR-3) | GI50 (UACC-62 [4]) | growth at 10 µM (HCT-15) | growth at 10 µM (UACC-62 [5]) | growth at 10 µM (HCT-116 [6]) | growth at 10 µM (SF-295) | growth at 10 µM [7] | growth at 10 µM [8] | GI50 (NCI-H23) | GI50 (T47D) | GI50 [9] | other results |
| --- | --- | --- | --- | --- | --- | --- | --- | --- | --- | --- | --- | --- | --- | --- | --- | --- | --- | --- | --- | --- | --- |
| CC(C)=CCC/C(C)=C/CC/C(C)=C/CC[C@]1(C)CCc2c3c(cc(C)c2O1)OCN(CCCCCO)C3 | -63.6% | 5.56 µM | 5.71 µM | 5.89 µM | 6.07 µM | 5.25 µM | 5.98 µM | 6.63 µM | -19.9% | 54.6% | 5.87 µM | 62.3% | 93.2% | -89.6% | 103% | 36.6% | 43.1% | 6.67 µM | 6.17 µM | 7.26 µM | growth at 10 µM (786-0): 81.2%; GI50 (MOLT-4): 5.87 µM; GI50 (HOP-62): 5.9 µM; GI50 (RXF 393): 1.94 µM; IC50 (MCF7 [10]): 9.1 µM |
| CC(C)=CCC/C(C)=C/CC/C(C)=C/CC[C@]1(C)CCc2c3c(cc(C)c2O1)OCN(CCCCO)C3 | -81.2% | 16.3 µM | 16.2 µM | 16.8 µM | 11.3 µM | 16 µM | 15.4 µM | 21 µM | -90.5% | -20.8% | 17.5 µM | -53.9% | 68.5% | -96.7% | 57.3% | 44.8% | -68.8% | 17.5 µM | 16.4 µM | 18.5 µM | growth at 10 µM (786-0): -49.2%; GI50 (MOLT-4): 16.2 µM; GI50 (HOP-62): 16.2 µM; GI50 (RXF 393): 4.68 µM; IC50 (MCF7 [10]): 16.3 µM |
| CC(C)=CCC/C(C)=C/CC/C(C)=C/CC[C@]1(C)CCc2c3c(c(C)c(C)c2O1)OCN(CCCCCCCCO)C3 | 4.37% | 2.55 µM | 2.37 µM | 5.5 µM | 3.29 µM | 2.95 µM | 3.41 µM | 3.02 µM | 34% | 31.7% | 2.51 µM | 75.3% | 93.1% | -92.9% | 48.1% | 81.7% | 66.6% | 3.16 µM | 3.03 µM | 2.61 µM | growth at 10 µM (786-0): 59.8%; GI50 (MOLT-4): 3.26 µM; GI50 (HOP-62): 2.81 µM; GI50 (RXF 393): 2.45 µM; IC50 (MCF7 [10]): > 20 µM |
| CC(C)=CCC/C(C)=C/CC/C(C)=C/CC[C@]1(C)CCc2c3c(cc(C)c2O1)OCN(CCCO)C3 | -94.2% | 1.67 µM | 1.63 µM | 1.96 µM | 1.69 µM | 1.79 µM | 2.06 µM | 1.92 µM | -83.4% | -38.4% | 1.81 µM | 0.85% | 93% | -85.4% | 74% | -11.8% | -26.4% | 1.88 µM | 2.01 µM | 2.03 µM | growth at 10 µM (786-0): 16.6%; GI50 (MOLT-4): 1.92 µM; GI50 (HOP-62): 1.78 µM; GI50 (RXF 393): 1.2 µM; IC50 (MCF7 [10]): > 20 µM |
| CC(C)=CCC/C(C)=C/CC/C(C)=C/CC[C@]1(C)CCc2c3c(c(C)c(C)c2O1)OCN(CCCCCO)C3 | 24.3% | 5.56 µM | 5.71 µM | 5.89 µM | 6.07 µM | 5.25 µM | 5.98 µM | 6.63 µM | 58.6% | 65.2% | 5.87 µM | 105% | 99.2% | 36.1% | 92.7% | 97.3% | 82.5% | 6.67 µM | 6.17 µM | 7.26 µM | growth at 10 µM (786-0): 90.2%; GI50 (MOLT-4): 5.87 µM; GI50 (HOP-62): 5.9 µM; GI50 (RXF 393): 1.94 µM; IC50 (MCF7 [10]): > 20 µM |
